Measured values published in ChEMBL document CHEMBL2146394, “Design and synthesis of pyrrolo[3,2-d]pyrimidine HER2/EGFR dual inhibitors: improvement of the physicochemical and pharmacokinetic profiles for potent in vivo anti-tumor efficacy” (Bioorg Med Chem, 2012).

How the values were obtained:
[1] = biological target: Epidermal growth factor receptor (Homo sapiens, UniProt P00533); assay: Inhibition of human N-terminal DYKDDDD tagged EGFR cytoplasmic domain amino acid 669 to 1210 expressed in baculovirus after 5 mins by scintillation counter
[2] = Metabolic stability in human hepatic microsomes at 1 umol/L after 20 mins; type: ADME; details: liver microsomes, read-out: Stability
Outline: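 Human liver microsomes (0.2 mg/mL protein) with 1 µmol/L compound in 50 mmol/L phosphate pH 7.4 plus an NADPH-generating system (glucose-6-phosphate, β-NADP⁺, G6PDH, MgCl₂). Incubated at 37 °C for 0 and 20 min, stopped with acetonitrile, duplicates. Remaining compound measured by HPLC with photodiode array detection.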

[3] = Metabolic stability in mouse hepatic microsomes at 1 umol/L after 20 mins; type: ADME; details: liver microsomes, read-out: Stability
[4] = Apparent permeability across apical to basolateral side in human Caco2 cells at 10 umol/L; type: ADME, cell-based; details: Caco-2
Outline: (§1)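 Confluent Caco-2 monolayers on collagen-coated polycarbonate Transwell membranes. HBSS with 10 mmol/L HEPES, 15 mmol/L glucose and 1% BSA, pH 7.3–7.5. Compound dosed at 10 µmol/L apically (A→B) or basolaterally (B→A), 37 °C, 5% CO₂. Receivers sampled at 1 and 2 h; LC/MS/MS. Papp from receiver concentration slope; duplicates.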

[5] = test system: BT-474; assay: Antitumor activity against human BT474 cells xenografted in BALB/c nu/nu mouse at 100 mg/kg, po bid administered 14 days measured on day 31 relative to control; type: functional
Outline: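 BT-474 xenografts: 1×10⁷ cells in Matrigel implanted subcutaneously into the right flank of female BALB/c nu/nu mice. Estradiol dipropionate 0.25 mg given intramuscularly on days 0 and 7. Tumours of 200–300 mm³ used. Dosing 100 mg/kg orally bid in 0.5% methylcellulose for 14 days. Volume a×b²/2 by calipers. T/C (%) compared at day 31.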

[6] = biological target: Receptor tyrosine-protein kinase erbB-2 (Homo sapiens, UniProt P04626); assay: Inhibition of human N-terminal DYKDDDD tagged HER2 cytoplasmic domain amino acid 676 to 1255 expressed in baculovirus after 5 mins by scintillation counter
Outline: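 FLAG-purified HER2 cytoplasmic domain in 50 mmol/L Tris-HCl pH 7.5, 5 mmol/L MnCl₂, 0.01% Tween-20, 2 mmol/L DTT, with poly-Glu-Tyr (4:1) and [γ-³²P]ATP. Compound and enzyme preincubated 5 min at room temperature; reaction started with ATP, 10 min at room temperature. Stopped with 10% TCA, filter-harvested, washed with 3% phosphoric acid, scintillation counted.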

[7] = Apparent permeability across basolateral to apical side in human Caco2 cells at 10 umol/L; type: ADME, cell-based; details: Caco-2; outline: as §1
[8] = test system: BT-474; assay: Growth inhibition of HER2 over-expressing human BT474 cells after 5 days; type: functional; details: BT-474, 120 h
Outline: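 BT-474 cells kept in RPMI 1640 with 10% heat-inactivated FBS. Seeded at 3×10⁴ cells/well and allowed to attach overnight. Treated continuously with compound for 5 days. Live cells counted with a particle analyzer; GI₅₀ derived.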

[9] = biological target: Insulin receptor (Homo sapiens, UniProt P06213); assay: Inhibition of INSR after 5 mins
Outline: (§2)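 AlphaScreen tyrosine kinase assay: 50 mmol/L Tris-HCl pH 7.5, 5 mmol/L MnCl₂, 5 mmol/L MgCl₂, 0.01% Tween-20, 2 mmol/L DTT, biotinylated poly-Glu-Tyr (4:1), kinase-optimized enzyme, ATP and time (5–60 min). Seven compound concentrations, 0.01–10000 nmol/L, preincubated 5 min at room temperature. Stopped with EDTA plus streptavidin donor and PY-100 or PT66 acceptor beads; read after >12 h in the dark. Controls: no compound; no ATP.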

[10] = biological target: Mitogen-activated protein kinase kinase kinase 7 (Homo sapiens, UniProt O43318); assay: Inhibition of N-terminal FLAG-tagged TAK1 expressed in baculovirus after 5 mins by scintillation counter
[11] = Antitumor activity against human 4-1ST cells xenografted in F344/N jcl-rnu rat at 25 mg/kg, po bid administered 14 days measured on day 31 relative to control; type: functional
Outline: (§3)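 4-1ST human gastric tumour tissue from donor animals minced and implanted subcutaneously in nude mice or nude rats. Tumours of 200–300 mm³ used. Compounds in 0.5% (w/v) methylcellulose given orally twice daily at 10 mL/kg for 14 days; control got vehicle. Doses expressed as salt-free. Caliper volume (a×b²/2) measured blind 2–3 times weekly. T/C (%) versus control; five mice or eight rats per group.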

[12] = biological target: Mitogen-activated protein kinase 14 (Homo sapiens, UniProt Q16539); assay: Inhibition of N-terminal FLAG-tagged p38alpha expressed in baculovirus after 5 mins by scintillation counter
[13] = biological target: Insulin-like growth factor 1 receptor (Homo sapiens, UniProt P08069); assay: Inhibition of IGF-1R after 5 mins; outline: as §2
[14] = biological target: Dual specificity mitogen-activated protein kinase kinase 1 (Homo sapiens, UniProt Q02750); assay: Inhibition of N-terminal GST-tagged MEK1 after 5 mins by scintillation counter
[15] = biological target: Hepatocyte growth factor receptor (Homo sapiens, UniProt P08581); assay: Inhibition of c-Met after 5 mins; outline: as §2
[16] = biological target: Mitogen-activated protein kinase 8 (Homo sapiens, UniProt P45983); assay: Inhibition of N-terminal FLAG-tagged JNK1 expressed in baculovirus after 5 mins by scintillation counter
[17] = biological target: Mitogen-activated protein kinase 3 (Homo sapiens, UniProt P27361); assay: Inhibition of N-terminal FLAG-tagged ERK1 expressed in baculovirus after 5 mins by scintillation counter
[18] = biological target: Proto-oncogene tyrosine-protein kinase Src (Homo sapiens, UniProt P12931); assay: Inhibition of Src after 5 mins; outline: as §2
[19] = biological target: Aurora kinase B (Homo sapiens, UniProt Q96GD4); assay: Inhibition of N-terminal His6-tagged Aurora B expressed in baculovirus after 5 mins by scintillation counter
[20] = biological target: Tyrosine-protein kinase ZAP-70 (Homo sapiens, UniProt P43403); assay: Inhibition of ZAP70 after 5 mins; outline: as §2
[21] = biological target: Dual specificity protein kinase TTK (Homo sapiens, UniProt P33981); assay: Inhibition of N-terminal FLAG-tagged TTK expressed in baculovirus after 5 mins by scintillation counter
[22] = Antitumor activity against human 4-1ST cells xenografted in BALB/c nu/nu mouse at 100 mg/kg, po bid administered 14 days measured on day 31 relative to control; type: functional; outline: as §3
[23] = Antitumor activity against human 4-1ST cells xenografted in F344/N jcl-rnu rat at 12.5 mg/kg, po bid administered 14 days measured on day 31 relative to control; type: functional; outline: as §3
[24] = biological target: Protein kinase C theta type (Homo sapiens, UniProt Q04759); assay: Inhibition of N-terminal FLAG-tagged PKCtheta expressed in baculovirus after 5 mins by scintillation counter
[25] = Antitumor activity against human 4-1ST cells xenografted in BALB/c nu/nu mouse at 50 mg/kg, po bid administered 14 days measured on day 31 relative to control; type: functional; outline: as §3
[26] = biological target: Vascular endothelial growth factor receptor 1 (Homo sapiens, UniProt P17948); assay: Inhibition of VEGFR1 after 5 mins; outline: as §2
[27] = biological target: Serine/threonine-protein kinase PLK1 (Homo sapiens, UniProt P53350); assay: Inhibition of N-terminal FLAG-tagged PLK1 expressed in baculovirus after 5 mins by scintillation counter
[28] = biological target: Fibroblast growth factor receptor 3 (Homo sapiens, UniProt P22607); assay: Inhibition of FGFR3 after 5 mins; outline: as §2
[29] = biological target: Mitogen-activated protein kinase kinase kinase 5 (Homo sapiens, UniProt Q99683); assay: Inhibition of N-terminal FLAG-tagged ASK1 expressed in baculovirus after 5 mins by scintillation counter
[30] = biological target: Angiopoietin-1 receptor (Homo sapiens, UniProt Q02763); assay: Inhibition of TIE2 after 5 mins; outline: as §2
[31] = biological target: Focal adhesion kinase 1 (Homo sapiens, UniProt Q05397); assay: Inhibition of full length N-terminal FLAG-tagged FAK expressed in baculovirus after 5 mins; outline: as §2
[32] = biological target: Inhibitor of nuclear factor kappa-B kinase subunit beta (Homo sapiens, UniProt O14920); assay: Inhibition of C-terminal FLAG-tagged IKKbeta expressed in baculovirus after 5 mins by scintillation counter
[33] = biological target: Tyrosine-protein kinase CSK (Homo sapiens, UniProt P41240); assay: Inhibition of CSK after 5 mins; outline: as §2
[34] = biological target: Cytoplasmic tyrosine-protein kinase BMX (Homo sapiens, UniProt P51813); assay: Inhibition of full length N-terminal FLAG-tagged BMX expressed in baculovirus after 5 mins; outline: as §2
[35] = biological target: Receptor tyrosine-protein kinase erbB-4 (Homo sapiens, UniProt Q15303); assay: Inhibition of HER4 cytoplasmic domain after 5 mins by scintillation counter
Outline: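 HER4 cytoplasmic domain run as in the HER2/EGFR radiometric [γ-³²P]ATP filter assay: 5 min enzyme–compound preincubation, 10 min reaction at room temperature, TCA stop, scintillation count, nonlinear-regression IC₅₀.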

[36] = biological target: T1, Tyrosine-protein kinase Lyn (Homo sapiens, UniProt P07948); assay: Inhibition of LYN A after 5 mins; outline: as §2
[37] = biological target: Vascular endothelial growth factor receptor 2 (Homo sapiens, UniProt P35968); assay: Inhibition of N-terminal FLAG-tagged VEGFR2 cytoplasmic domain expressed in baculovirus after 5 mins; outline: as §2
[38] = biological target: T1, Tyrosine-protein kinase Lyn; assay: Inhibition of LYN B after 5 mins; outline: as §2
[39] = biological target: Serine/threonine-protein kinase B-raf (Homo sapiens, UniProt P15056); assay: Inhibition of N-terminal FLAG-tagged B-raf expressed in baculovirus after 5 mins by scintillation counter
[40] = biological target: Mast/stem cell growth factor receptor Kit (Homo sapiens, UniProt P10721); assay: Inhibition of c-kit after 5 mins; outline: as §2
[41] = biological target: Dual specificity mitogen-activated protein kinase kinase 5 (Homo sapiens, UniProt Q13163); assay: Inhibition of N-terminal FLAG-tagged MEK5 expressed in baculovirus after 5 mins by scintillation counter
[42] = biological target: Glycogen synthase kinase-3 beta (Homo sapiens, UniProt P49841); assay: Inhibition of N-terminal FLAG-tagged GSK3beta expressed in baculovirus after 5 mins by scintillation counter
[43] = biological target: Mitogen-activated protein kinase kinase kinase 1 (Homo sapiens, UniProt Q13233); assay: Inhibition of C-terminal FLAG-tagged MEKK expressed in baculovirus after 5 mins by scintillation counter
[44] = biological target: Fibroblast growth factor receptor 1 (Homo sapiens, UniProt P11362); assay: Inhibition of FGFR1 after 5 min; outline: as §2

Chain of Epidermal growth factor receptor (P00533 whole entry, the tested form may be a part): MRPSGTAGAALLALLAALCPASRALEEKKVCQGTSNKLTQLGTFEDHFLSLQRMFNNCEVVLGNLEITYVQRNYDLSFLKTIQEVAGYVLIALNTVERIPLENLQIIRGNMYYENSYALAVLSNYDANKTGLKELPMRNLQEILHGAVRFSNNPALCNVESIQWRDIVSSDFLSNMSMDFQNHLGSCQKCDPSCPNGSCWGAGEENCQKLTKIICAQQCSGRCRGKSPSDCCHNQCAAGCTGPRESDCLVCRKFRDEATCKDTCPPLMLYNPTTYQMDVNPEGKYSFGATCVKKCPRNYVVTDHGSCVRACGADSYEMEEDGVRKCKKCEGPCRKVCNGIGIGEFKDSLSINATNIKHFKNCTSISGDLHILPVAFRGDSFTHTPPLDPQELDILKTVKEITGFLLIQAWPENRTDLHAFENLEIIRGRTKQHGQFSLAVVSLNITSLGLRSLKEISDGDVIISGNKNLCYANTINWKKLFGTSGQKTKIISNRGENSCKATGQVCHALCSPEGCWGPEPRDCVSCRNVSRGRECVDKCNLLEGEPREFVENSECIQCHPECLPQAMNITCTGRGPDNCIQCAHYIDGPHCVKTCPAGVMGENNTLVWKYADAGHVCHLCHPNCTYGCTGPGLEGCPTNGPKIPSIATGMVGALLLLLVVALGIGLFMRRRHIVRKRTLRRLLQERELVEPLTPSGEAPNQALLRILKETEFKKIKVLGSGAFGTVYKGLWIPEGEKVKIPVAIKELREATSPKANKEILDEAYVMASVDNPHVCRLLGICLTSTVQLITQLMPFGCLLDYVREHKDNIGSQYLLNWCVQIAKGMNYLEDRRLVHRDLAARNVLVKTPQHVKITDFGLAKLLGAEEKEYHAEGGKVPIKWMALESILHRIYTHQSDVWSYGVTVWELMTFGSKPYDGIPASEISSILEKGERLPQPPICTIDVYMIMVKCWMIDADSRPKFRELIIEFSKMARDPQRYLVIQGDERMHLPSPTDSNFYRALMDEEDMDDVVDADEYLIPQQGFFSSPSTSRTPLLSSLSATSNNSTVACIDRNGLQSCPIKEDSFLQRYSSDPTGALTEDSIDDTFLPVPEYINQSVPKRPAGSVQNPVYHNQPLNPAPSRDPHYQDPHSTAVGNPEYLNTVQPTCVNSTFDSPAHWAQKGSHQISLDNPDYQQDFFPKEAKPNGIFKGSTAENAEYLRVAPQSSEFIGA
Chain of Receptor tyrosine-protein kinase erbB-2 (P04626 whole entry, the tested form may be a part): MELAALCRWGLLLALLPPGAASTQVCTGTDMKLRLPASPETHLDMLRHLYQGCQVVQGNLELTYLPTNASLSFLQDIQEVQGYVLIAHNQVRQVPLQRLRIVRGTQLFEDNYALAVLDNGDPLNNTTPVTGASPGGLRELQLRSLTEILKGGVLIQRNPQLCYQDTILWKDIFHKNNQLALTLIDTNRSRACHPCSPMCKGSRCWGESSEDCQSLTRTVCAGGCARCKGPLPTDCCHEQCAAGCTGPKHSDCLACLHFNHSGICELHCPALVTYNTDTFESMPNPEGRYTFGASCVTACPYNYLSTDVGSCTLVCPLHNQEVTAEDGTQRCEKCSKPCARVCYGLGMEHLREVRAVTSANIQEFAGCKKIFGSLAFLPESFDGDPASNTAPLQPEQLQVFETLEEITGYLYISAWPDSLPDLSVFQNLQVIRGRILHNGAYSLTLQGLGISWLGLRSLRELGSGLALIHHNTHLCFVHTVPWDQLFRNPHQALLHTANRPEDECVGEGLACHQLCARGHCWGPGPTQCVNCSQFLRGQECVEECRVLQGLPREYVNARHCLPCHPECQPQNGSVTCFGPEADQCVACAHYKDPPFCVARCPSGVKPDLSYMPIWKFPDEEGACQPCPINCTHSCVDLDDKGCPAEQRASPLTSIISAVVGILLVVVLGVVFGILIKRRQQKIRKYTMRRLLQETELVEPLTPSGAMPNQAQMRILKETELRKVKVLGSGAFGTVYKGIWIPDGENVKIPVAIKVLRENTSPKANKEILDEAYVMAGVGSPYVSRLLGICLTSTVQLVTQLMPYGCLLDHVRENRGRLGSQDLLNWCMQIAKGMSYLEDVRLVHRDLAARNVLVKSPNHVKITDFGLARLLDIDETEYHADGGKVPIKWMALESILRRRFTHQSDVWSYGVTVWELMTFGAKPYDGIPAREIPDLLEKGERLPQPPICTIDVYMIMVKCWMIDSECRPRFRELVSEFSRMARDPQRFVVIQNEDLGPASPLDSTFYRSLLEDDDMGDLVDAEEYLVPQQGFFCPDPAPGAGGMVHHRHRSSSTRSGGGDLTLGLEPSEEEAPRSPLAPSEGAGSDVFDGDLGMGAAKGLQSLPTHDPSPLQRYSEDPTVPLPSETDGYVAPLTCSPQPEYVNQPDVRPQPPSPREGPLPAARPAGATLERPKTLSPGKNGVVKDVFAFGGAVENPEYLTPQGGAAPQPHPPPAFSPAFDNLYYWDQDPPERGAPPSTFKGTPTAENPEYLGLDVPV
T1 sequence (P07948 whole entry, the tested form may be a part): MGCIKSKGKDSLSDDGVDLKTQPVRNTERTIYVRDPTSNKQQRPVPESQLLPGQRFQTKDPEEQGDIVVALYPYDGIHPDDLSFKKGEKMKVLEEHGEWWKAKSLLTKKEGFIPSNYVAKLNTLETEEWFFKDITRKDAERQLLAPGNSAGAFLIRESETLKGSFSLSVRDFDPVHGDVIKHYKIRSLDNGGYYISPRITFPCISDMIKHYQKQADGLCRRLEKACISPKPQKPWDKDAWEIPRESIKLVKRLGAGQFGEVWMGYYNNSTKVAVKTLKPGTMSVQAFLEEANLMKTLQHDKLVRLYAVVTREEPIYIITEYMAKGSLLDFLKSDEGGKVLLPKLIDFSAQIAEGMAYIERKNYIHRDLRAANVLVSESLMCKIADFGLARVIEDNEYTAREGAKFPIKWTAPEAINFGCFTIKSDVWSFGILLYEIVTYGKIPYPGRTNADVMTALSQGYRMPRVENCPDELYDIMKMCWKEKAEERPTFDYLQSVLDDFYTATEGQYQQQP
Chain of Serine/threonine-protein kinase B-raf (P15056 whole entry): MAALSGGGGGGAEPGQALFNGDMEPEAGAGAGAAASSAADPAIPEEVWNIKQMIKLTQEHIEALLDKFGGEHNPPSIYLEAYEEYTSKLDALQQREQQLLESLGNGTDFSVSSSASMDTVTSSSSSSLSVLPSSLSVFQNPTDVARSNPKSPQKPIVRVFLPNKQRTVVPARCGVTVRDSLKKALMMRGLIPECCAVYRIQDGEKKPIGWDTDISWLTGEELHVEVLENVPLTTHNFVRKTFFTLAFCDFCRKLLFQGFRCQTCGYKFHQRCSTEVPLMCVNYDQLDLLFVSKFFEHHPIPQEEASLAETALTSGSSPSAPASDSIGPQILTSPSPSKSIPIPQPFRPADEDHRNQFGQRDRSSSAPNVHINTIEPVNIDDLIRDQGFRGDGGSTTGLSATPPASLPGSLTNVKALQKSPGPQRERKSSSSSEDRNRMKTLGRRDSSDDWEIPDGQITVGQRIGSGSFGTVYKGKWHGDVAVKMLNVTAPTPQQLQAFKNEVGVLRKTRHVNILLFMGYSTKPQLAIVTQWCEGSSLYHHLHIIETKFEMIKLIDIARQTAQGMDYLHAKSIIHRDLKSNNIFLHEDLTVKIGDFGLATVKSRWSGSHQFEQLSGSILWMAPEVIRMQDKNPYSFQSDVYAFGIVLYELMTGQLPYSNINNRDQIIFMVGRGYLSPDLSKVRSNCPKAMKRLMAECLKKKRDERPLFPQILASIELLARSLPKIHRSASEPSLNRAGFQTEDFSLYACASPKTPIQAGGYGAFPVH
Chain of Angiopoietin-1 receptor (Q02763 whole entry): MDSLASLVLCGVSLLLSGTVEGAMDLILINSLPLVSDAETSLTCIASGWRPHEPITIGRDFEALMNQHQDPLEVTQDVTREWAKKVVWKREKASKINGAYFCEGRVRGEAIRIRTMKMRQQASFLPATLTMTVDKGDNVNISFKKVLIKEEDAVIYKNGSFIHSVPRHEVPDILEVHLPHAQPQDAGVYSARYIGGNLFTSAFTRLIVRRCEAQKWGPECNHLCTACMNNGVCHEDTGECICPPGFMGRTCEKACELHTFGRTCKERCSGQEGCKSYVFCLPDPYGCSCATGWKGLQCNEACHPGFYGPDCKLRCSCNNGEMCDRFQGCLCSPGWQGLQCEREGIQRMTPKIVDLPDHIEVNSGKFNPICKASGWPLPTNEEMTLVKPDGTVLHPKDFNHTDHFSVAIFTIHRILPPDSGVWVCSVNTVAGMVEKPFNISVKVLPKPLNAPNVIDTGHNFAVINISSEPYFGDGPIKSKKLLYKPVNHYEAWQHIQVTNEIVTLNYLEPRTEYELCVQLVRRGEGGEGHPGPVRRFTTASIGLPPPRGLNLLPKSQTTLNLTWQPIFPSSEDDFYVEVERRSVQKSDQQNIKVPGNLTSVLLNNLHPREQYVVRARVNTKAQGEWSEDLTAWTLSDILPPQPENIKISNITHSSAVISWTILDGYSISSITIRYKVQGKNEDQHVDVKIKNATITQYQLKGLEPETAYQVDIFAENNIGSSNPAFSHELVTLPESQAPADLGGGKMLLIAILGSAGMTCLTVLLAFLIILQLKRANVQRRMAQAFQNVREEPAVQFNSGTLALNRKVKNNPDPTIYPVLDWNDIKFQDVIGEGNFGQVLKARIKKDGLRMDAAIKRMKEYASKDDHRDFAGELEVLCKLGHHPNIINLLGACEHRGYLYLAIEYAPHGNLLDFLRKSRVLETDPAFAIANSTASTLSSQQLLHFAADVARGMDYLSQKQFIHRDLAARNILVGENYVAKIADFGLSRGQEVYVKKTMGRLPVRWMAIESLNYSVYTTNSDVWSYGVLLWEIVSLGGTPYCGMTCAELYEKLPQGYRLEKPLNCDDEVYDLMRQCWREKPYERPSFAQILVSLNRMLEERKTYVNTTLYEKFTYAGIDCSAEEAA

CC(C)(C(=O)NCCn1ccc2ncnc(Nc3ccc(Oc4cccc(C(F)(F)F)c4)c(Cl)c3)c21)S(C)(=O)=O
IC50 [1]: 0.047 µM
microsomal CLint at 1 µM [2]: 38 µL/min/mg
microsomal CLint at 1 µM [3]: 23 µL/min/mg
Papp A→B at 10 µM [4]: 2.87 ×10⁻⁶ cm/s
T/C [5]: 43%
IC50 [6]: 0.017 µM
Papp B→A at 10 µM [7]: 4.26 ×10⁻⁶ cm/s
GI50 [8]: 0.055 µM

CS(=O)(=O)CC(=O)NCCn1ccc2ncnc(Nc3ccc(Oc4cccc(Cl)c4)c(Cl)c3)c21
IC50 [1]: 0.0067 µM
microsomal CLint at 1 µM [2]: 11 µL/min/mg
Papp A→B at 10 µM [4]: 0.67 ×10⁻⁶ cm/s
IC50 [6]: 0.0029 µM
Papp B→A at 10 µM [7]: 6.79 ×10⁻⁶ cm/s
GI50 [8]: 0.0039 µM

CC(C(=O)NCCn1ccc2ncnc(Nc3ccc(Oc4cccc(Cl)c4)c(Cl)c3)c21)S(C)(=O)=O (stereo unspecified)
IC50 [1]: 0.0098 µM
microsomal CLint at 1 µM [2]: 4 µL/min/mg
IC50 [6]: 0.0041 µM
GI50 [8]: 0.032 µM

CC(C)(C(=O)NCCn1ccc2ncnc(Nc3ccc(Oc4cccc(Cl)c4)c(Cl)c3)c21)S(C)(=O)=O
microsomal CLint at 1 µM [2]: 21 µL/min/mg
Papp A→B at 10 µM [4]: 2.85 ×10⁻⁶ cm/s
T/C [5]: 24%
Papp B→A at 10 µM [7]: 7.69 ×10⁻⁶ cm/s
GI50 [8]: 0.056 µM

CC(C)(C(=O)NCCn1ccc2ncnc(Nc3ccc(Oc4cccc(Cl)c4)c(Cl)c3)c21)S(C)(=O)=O.Cc1ccc(S(=O)(=O)O)cc1
IC50 [9]: > 10 µM
IC50 [10]: > 10 µM
T/C [11]: -1%
IC50 [12]: > 10 µM
IC50 [13]: > 10 µM
IC50 [14]: 0.98 µM
IC50 [15]: 3.9 µM
IC50 [16]: > 10 µM
IC50 [17]: > 10 µM
IC50 [18]: > 10 µM
IC50 [19]: 0.5 µM
IC50 [20]: > 10 µM
IC50 [21]: > 10 µM
T/C [22]: 0%
T/C [23]: 41%
IC50 [24]: > 10 µM
T/C [25]: 41%
IC50 [26]: > 10 µM
IC50 [27]: > 10 µM
IC50 [28]: > 10 µM
IC50 [29]: > 10 µM
IC50 [30]: > 10 µM
IC50 [31]: > 10 µM
IC50 [32]: > 10 µM
IC50 [33]: 5.1 µM
IC50 [34]: > 10 µM
IC50 [35]: 0.16 µM
IC50 [36]: 3.6 µM
IC50 [37]: > 10 µM
IC50 [38]: 3.3 µM
IC50 [39]: > 10 µM
IC50 [40]: > 10 µM
IC50 [41]: > 10 µM
IC50 [42]: > 10 µM
IC50 [43]: > 10 µM
IC50 [44]: > 10 µM

CC(C)(O)CC(=O)NCCn1ccc2ncnc(Nc3ccc(Oc4cccc(C(F)(F)F)c4)c(Cl)c3)c21 [TAK-285]
T/C [11]: -12%
T/C [22]: 11%
T/C [23]: 14%
T/C [25]: 44%
Papp A→B at 10 µM [4]: 5.05 ×10⁻⁶ cm/s
T/C [5]: 29%
Papp B→A at 10 µM [7]: 6.87 ×10⁻⁶ cm/s
